Results on 38 variants are retold here after the RNAGym collection of RNA variant scans (doi:10.1126/science.aae0568).

B1: tRNA (parent)
chain: GUUCCGUUGGCGUAAUGGUAACGCGUCUCCCUCCUAAGGAGAAGACUGCGGGUUCGAGUCCCGUACGGAACG

This sample holds only a part of the variants without activity.

In this series the parent is B1. The series is described as follows: yeast fitness relative to wild type (ratio to wild type); higher = fitter; tRNA-Arg(CCU), competitive growth, 37 C, YPD. The gist of the method:
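Amplicons of the tRNA-Arg(CCU) gene were sequenced, 100-nucleotide paired-end, from the start population and from each end population of a pooled yeast competition. The competition, in six parallel replicates, lasted 24 hours in YPD at 37°C. Fitness relative to wild type was calculated from changes in genotype frequencies. Genotypes had to have ≥ 100 starting reads, and estimates < 0.5 were set to 0.5.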
Take GUUCCGUUGGCGUAAUGGUAACGCGUCUCCCUACUAAGGGGGAGACUGCGGGUUCGAGUCCCGUACGGAACG [C33A A40G A42G]: the yeast fitness was 0.564.

As to GUUCCGUUGGCGUAAUGGUAACGCGUCUCCCGGCUAAGGAGAAGACUGCGGGUUCGAGUCCCGUUCGGAACG [U32G C33G A65U], the yeast fitness was at most 0.5.

As for GUUCCGUUGGCGUAAUGGUAACGCGUCUCCCUACUCAGGAGAAGACUACGGGUUCGAGUCCCGUAGGGAACG [C33A A36C G48A C66G], the yeast fitness is at most 0.5.

Turning to GUUCCGUUGGCGUAAUGGUAACGCGUCUCCCUACUAAGGAGAAGUCUGCGGGUUCGAGUCCCGUACGGACCG [C33A A45U A70C], the yeast fitness was 0.512.

Turning to GUUCCGUUGGCGUAAUGGUAACGCGUCUCCCGCAUAAGGCGAAGACUGCGGGUUCGAGUUCCGUACGGAACG [U32G C34A A40C C60U], the yeast fitness is at most 0.5.

Regarding GUUCCGUUGGCGUAAUGGUAACGCGUCUCCCGCCUAAGGAGAAGACUGCGGGUUCGAGUCCCGUACAGAACG [U32G G67A], the yeast fitness was determined as 0.643.

In the case of GUUCCGUUGGCGUAAUGGUAACGCGUCUCCCGCCUAAGGAGAAGACUGCGGGUUCGAGUCCCGUACUGAACG [U32G G67U], the yeast fitness was determined as 0.547.

GUUCCGUUGGCGUAAUGGUAACGCGUCUCCCUACUAACGAGAGGACUGCGGGCUCGAGUCCCGUACGGAACG [C33A G38C A43G U53C]: the yeast fitness was 0.547.

For GUUCCGUUGGCGUAAUGGUAACGCGUCUCCCUACUACGGAGAAGACUGCGGGUUCGAGUCCCAUACGGAACG [C33A A37C G63A], the yeast fitness was at most 0.5.

As to GUUCCGUUGGCGUAAUGGUAACGCGUCUCCCUACUAAGGAGAAGACUGUGGGUUCGAGUCCCGUAUGGAACG [C33A C49U C66U], the yeast fitness stood at 0.524.

As to GUUCCGUUGGCGUAAUGGUAACGCGUCUCCCUACUAAGAAGAAGACUGCCGGUUCGAGUCCCGUACCGAACG [C33A G39A G50C G67C], the yeast fitness is 0.573.

In the case of GUUCCGUUGGCGUAAUGGUAACGCGUCUCCCGCCUAAGGAGAAGACUGCGGGUUCGAGUCAAGUACGGAACG [U32G C61A C62A], the yeast fitness stood at 0.537.

GUUCCGUUGGCGUAAUGGUAACGCGUCUCCCUACUAAGGAGAAGACUGCGGGUUUGAGUCCCGUACGGAACG [C33A C55U]: the yeast fitness was found to be 0.581.

Consider GUUCCGUUGGCGUAAUGGUAACGCGUCUCCCGCCUAAGCAGAAGACUGCGGCUUCGAGUCCCGUACGGAACG [U32G G39C G52C], for which the yeast fitness worked out at 0.531.

For GUUCCGUUGGCGUAAUGGUAACGCGUCUCCCUACUAAGGAGAAGACUGCGGGUUGGAGUCCCGUACGGCACG [C33A C55G A69C], the yeast fitness was at most 0.5.

As to GUUCCGUUGGCGUAAUGGUAACGCGUCUCCCUACUCAGGAGAAGACUGCGGGUUCGAGUCCCGUACGGAACG [C33A A36C], the yeast fitness was 0.526.

Regarding GUUCCGUUGGCGUAAUGGUAACGCGUCUCCCUACUAAGGAGAAGACUGUGGGUUCGAGUCCGGUACGGAACG [C33A C49U C62G], the yeast fitness was 0.735.

In the case of GUUCCGUUGGCGUAAUGGUAACGCGUCUCCCUACUAAGGAGAAGACUGCGGGUUCGUGUCCCGUAUGGAACG [C33A A57U C66U], the yeast fitness was found to be 0.555.

Turning to GUUCCGUUGGCGUAAUGGUAACGCGUCUCCCUACUAAGGUGAAGACUGCGGGCUUGAGUCCUGUACGGAACG [C33A A40U U53C C55U C62U], the yeast fitness is at most 0.5.

Turning to GUUCCGUUGGCGUAAUGGUAACGCGUCUCCCGCCUAAGGAGAAGACUGCGGGUUGGAGUCCCGUACGGAACG [U32G C55G], the yeast fitness was at most 0.5.

Turning to GUUCCGUUGGCGUAAUGGUAACGCGUCUCCCUACUAAGGAGAAGAUUGCGGGUUCGAGUCGCGUACGGAACG [C33A C46U C61G], the yeast fitness is at most 0.5.

Take GUUCCGUUGGCGUAAUGGUAACGCGUCUCCCGCCUAAGGAGAAGACUGCGGGUUCGAGUCCCGUACGGAGCG [U32G A70G]: the yeast fitness was 0.628.

Regarding GUUCCGUUGGCGUAAUGGUAACGCGUCUCCCUACUAUGGAGAAGACUGCGGGUUCGGGUCCCGUACGGAACG [C33A A37U A57G], the yeast fitness came out at 0.545.

With GUUCCGUUGGCGUAAUGGUAACGCGUCUCCCUACUAUGGAGAAGACUGCGGGUUCGCGUCCCGUACGGAACG [C33A A37U A57C], the yeast fitness is at most 0.5.

For GUUCCGUUGGCGUAAUGGUAACGCGUCUCCCUACUAAGGAGAAGACUGCGGGUUCGAGUCGCGUACGGAACG [C33A C61G], the yeast fitness stood at 0.775.

Regarding GUUCCGUUGGCGUAAUGGUAACGCGUCUCCCGCCGCAGGAGAAGACUGCGGGUUCGAGUCCCGUACGGAACG [U32G U35G A36C], the yeast fitness was at most 0.5.

As for GUUCCGUUGGCGUAAUGGUAACGCGUCUCCCGUCUAGGGAGAAGACUGCGGGUUCGAGUCCCGUACGGAACG [U32G C33U A37G], the yeast fitness is at most 0.5.

In the case of GUUCCGUUGGCGUAAUGGUAACGCGUCUCCCUACUAAGAAGAAGACUGCGGCUUGGAGUCCCGUACGGAACG [C33A G39A G52C C55G], the yeast fitness is at most 0.5.

For GUUCCGUUGGCGUAAUGGUAACGCGUCUCCCUACUAAGGAGAAGAAUGCGGGUUCGAGUCGCGUACGGGACG [C33A C46A C61G A69G], the yeast fitness is at most 0.5.

For GUUCCGUUGGCGUAAUGGUAACGCGUCUCCCUACUAAGGAGAAGACUGUGGAUUCGAGUCCCGUACGGAACG [C33A C49U G52A], the yeast fitness was at most 0.5.

Regarding GUUCCGUUGGCGUAAUGGUAACGCGUCUCCCUACUAAGGAGAGGCCUGCGGGUUCGAGUCCCGUACGGAACG [C33A A43G A45C], the yeast fitness is at most 0.5.

For GUUCCGUUGGCGUAAUGGUAACGCGUCUCCCGCCUAAGGAGAAGACUGGGGGUUAGAGUCCCGUACGGAACG [U32G C49G C55A], the yeast fitness amounted to 0.65.

Take GUUCCGUUGGCGUAAUGGUAACGCGUCUCCCUAUUAAGGAGAAGACUGCGGGUUCGAGUCCCGUACGGAACG [C33A C34U]: the yeast fitness is at most 0.5.

In the case of GUUCCGUUGGCGUAAUGGUAACGCGUCUCCCUACUAAGGUGAAGACUGCGUGUUCGAGUCCCGAACGGAACG [C33A A40U G51U U64A], the yeast fitness is at most 0.5.

Take GUUCCGUUGGCGUAAUGGUAACGCGUCUCCCUACUAAGGAGGAGACUGCGGGUCCGAGUCCUGUACGGAACG [C33A A42G U54C C62U]: the yeast fitness was found to be 0.637.

For GUUCCGUUGGCGUAAUGGUAACGCGUCUCCCUACUUAGGAAAAGACUACGGGUUCGAGUCCCGUACGGAACG [C33A A36U G41A G48A], the yeast fitness was at most 0.5.

As to GUUCCGUUGGCGUAAUGGUAACGCGUCUCCCUACUUAGGAGAAGACUGCGGGUUCGAGUCCCGUAUGGAACG [C33A A36U C66U], the yeast fitness was at most 0.5.

GUUCCGUUGGCGUAAUGGUAACGCGUCUCCCGCCUAAAGAGAAGACUGCGGGUUCGAGUCCCGUACGGAACG [U32G G38A]: the yeast fitness was found to be 0.586.
